From PubChem BioAssay
The list is not random: actives were taken first. Their share in the collection is about 2%.
PPC-1+TRAIL kill – compounds killing PPC-1 cancer cells with TRAIL present (potentiator screen, no TRAIL-free arm) | PPC-1 cells + TRAIL, ATPLite viability luminescence | cell killing (% activity), % at 4 µM or 5 µM | 220,000 tested, 0.41% active | AID 1443;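 active means cell killing above 50% in the first pass at 4 µM, then a duplicate retest at 5 µM averaging 50% or more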
FLuc inh counter – counter-screen for luciferase assay inhibitors: firefly luciferase inhibition | P08659 | ATPLite firefly luciferase biochemical luminescence, 10 min | inhibition, % at 10 µM | 200,000 tested, 1.5% active | AID 1006;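 active means inhibition above about 50% when tested at 10 µM, limit read from the data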
Target sequence (P08659 whole entry, looked up): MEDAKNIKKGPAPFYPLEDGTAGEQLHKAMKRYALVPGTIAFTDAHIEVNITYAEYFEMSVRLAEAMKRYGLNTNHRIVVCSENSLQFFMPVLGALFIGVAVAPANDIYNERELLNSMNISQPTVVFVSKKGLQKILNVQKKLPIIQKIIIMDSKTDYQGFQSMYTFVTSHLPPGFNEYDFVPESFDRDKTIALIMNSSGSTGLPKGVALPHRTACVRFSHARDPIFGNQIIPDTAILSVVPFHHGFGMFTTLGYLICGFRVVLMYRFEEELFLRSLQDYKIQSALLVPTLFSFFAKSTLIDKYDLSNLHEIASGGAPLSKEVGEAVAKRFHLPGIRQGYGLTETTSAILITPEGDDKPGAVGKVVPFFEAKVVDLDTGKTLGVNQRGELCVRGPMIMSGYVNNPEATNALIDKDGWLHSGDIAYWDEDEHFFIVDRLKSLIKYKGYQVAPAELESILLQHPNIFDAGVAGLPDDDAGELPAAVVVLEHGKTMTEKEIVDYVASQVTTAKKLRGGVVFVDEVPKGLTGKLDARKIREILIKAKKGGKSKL
HSP90 inh – inhibitors of HSP90 luciferase refolding in rabbit reticulocyte lysate; luciferase refolding luminescence, 3 h; inhibition, % at 5.6 µM; 290,000 tested, 0.91% active;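 active means inhibition above the screen-wide mean plus 3 SD, computed separately per campaign, cut at about 16% in these data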;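 further: inhibitors lower the luminescence because luciferase stays unfolded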
TRAIL sens C8 – caspase-8 TRAIL sensitization; NB7+C8 cells + TRAIL, ATPlite viability luminescence; inhibition (viability loss, TRAIL sensitization), % at 10 µM; 360,000 tested, 1% active;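 active means compounds causing at least 50% loss of cell viability in the single-dose screen, relative to plate controls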
FLuc act counter – firefly luciferase counter-screen for stimulation assays. ATPlite luciferase biochemical, luminescence, 10 min; 0 = ATP-free wells, 1 = DMSO control. AID 1027. activation factor at 10 µM. 200,000 tested, under 10 active;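 active means luciferase activation factor, scaled between plate controls, of at least 2 with compound at 10 µM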
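System: cell-free luciferase reagent; medium: PBS as buffer for the ATP substrate; doses: test compounds dosed from 2 mM stocks in 100% DMSO; incubation: 10 min, room temperature; measured by: luminescence from luciferase reaction; read-out: luciferase activation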
HSP90 inh confirm – confirmation of HSP90 inhibitors. shares compounds with HSP90 inh. rabbit reticulocyte lysate, luciferase refolding luminescence, 3 h. inhibition, % at 5.9 µM. 2,300 tested, 64% active. AID 1846; in the data active means inhibition above about 18%
FLuc counter – blocks native firefly luciferase in HSP90 counter-screen. shares compounds with HSP90 inh. purified native firefly luciferase, luminescence. inhibition, % at 5.9 µM. 2,300 tested, 48% active. AID 1847;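 active means inhibition above the mean inhibition of all tested sample wells plus 3 SD, cut at about 10% in these data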
Hits are given with their value; n = inactive; x = not tested or not shown.

SMILES	PPC-1+TRAIL kill	FLuc inh counter	HSP90 inh	TRAIL sens C8	FLuc act counter	HSP90 inh confirm	FLuc counter
CN(Cc1ccccc1)C(=O)c1ccc2sc([C@H]3C[C@H](O)[C@@H](CO)O3)nc2c1	x	x	x	n	x	x	x
Cc1cccc(S(=O)(=O)Nc2nc3ccccc3nc2NCc2ccc3c(c2)OCO3)c1	n	n	n	n	n	x	x
Cc1cc(N2CCC(C)CC2)n2ncc(-c3ccccc3)c2n1	n	n	45	n	n	59	56
COc1ccc(-c2ccc(CN3C(C)C(=O)N(Cc4cn(CCC5OCCO5)nn4)CCS3(=O)=O)cc2)cc1OC (centres undefined)	x	x	x	n	x	x	x
CC(=O)Oc1ccc(Nc2ccccc2)cc1	n	n	31	n	n	56	n
Cc1cc(C(=O)Nc2ccc3c(c2)OCO3)cs1	n	65	20	n	n	n	n
COCCCN=C1NN=C(c2cc(C)n(-c3ccccc3F)c2C)CS1	n	84	18	53	n	70	64
CCn1c(S(=O)(=O)O)nc2ccccc21	n	x	n	n	x	x	x
CCOC(=O)c1sc(NC(=O)c2ccc(CC)s2)nc1C	n	n	n	n	n	x	x
COc1cc2c(c(Br)c1N)-c1cc(Br)c(N)cc1C2=O	x	x	x	n	x	x	x
COCC(C)n1c(C)cc(C(=O)Cn2nc(C(=O)O)c3ccccc3c2=O)c1C (centres undefined)	n	71	42	n	n	52	n
O=C(N/N=C/c1cc(Br)ccc1O)c1cccc(N2CCCC2=O)c1	n	n	n	n	n	x	x
CC(C)C(=O)Nc1cccc(NC(=O)c2cc3ccccc3o2)c1	n	n	n	n	n	x	x
O=C(CN1C(=O)CCC1=O)NNc1ccc2ccccc2c1	n	n	26	n	n	n	n
Cc1nc(Nc2ccc(C(=O)O)cc2)sc1-c1ccccc1	n	n	34	n	n	84	63
CCN(CC(=O)Nc1c(F)cccc1F)C(=O)C1CC1C (centres undefined)	x	x	x	n	x	x	x
Cc1oc2cc3c(C(=O)N4CCCCC4)c(C)oc3cc2c1C(=O)N1CCCCC1	n	n	74.0	n	n	68.4	33.3
Cc1ccc(C(=O)O)cc1NC(=O)Nc1ccc2c(c1)OCO2	n	n	n	n	n	x	x
CCCc1ccc(OCc2ccc(C(=O)O)o2)c(OC)c1	n	n	81	n	n	82	41
CCO/C(=C/c1sc2ccc(OC)cc2[n+]1CCCS(=O)(=O)[O-])CC	n	n	n	n	n	x	x
Cc1cc2cc(CCNC(=O)CCCc3ccccc3)c(=O)[nH]c2cc1C	x	x	n	n	x	x	x
COc1cccc(-c2csc(NC3OC(=O)c4c3ccc(OC)c4OC)n2)c1 (centres undefined)	n	x	n	n	x	x	x
CCOC(=O)C1=CNS(=O)(=O)NC1CCc1ccccc1 (centres undefined)	x	x	x	n	x	x	x
c1cn2c(NC3CCCCC3)c(-c3ccc(SC4CCCCC4)cc3)nc2cn1	x	x	x	n	x	x	x
CCCOc1ccc(C2Nc3cccc4cccc(c34)N2)cc1	x	x	39	n	x	18	n
SMILES	PPC-1+TRAIL kill	FLuc inh counter	HSP90 inh	TRAIL sens C8	FLuc act counter	HSP90 inh confirm	FLuc counter
CN(C)c1ccc(NC(=S)c2ccccn2)cc1	69	95	66	85	n	94	90
COc1ccc(S(=O)(=O)N2CCCCC2)cc1NC(=O)Cc1cccc(C(F)(F)F)c1	x	x	x	n	x	x	x
Cc1nnc(N/N=C/c2ccccc2O)n1N	n	n	58	n	n	n	n
CC1=NN(c2ccccc2)C(=O)/C1=C\N(O)c1ccccc1	x	x	41	n	x	80	n
O=C1CCCC(=O)C1=C1SCCCS1	n	n	n	n	n	x	x
COCCN1C[C@@H](CO)O[C@@H](n2cnc3c(NCc4ccncc4)ncnc32)C1	x	x	x	n	x	x	x
CCCNC(=O)Nc1nc2ccccc2s1	n	x	21	n	x	n	n
C=CCc1ccc(OCCn2cccc2C=O)c(OC)c1	n	n	23	n	n	35	n
Brc1ccc2ncc(Br)cc2c1	n	n	n	n	n	x	x
c1ccc(-c2ccc(OCCCn3cncn3)cc2)cc1	n	n	n	n	n	x	x
C=CCNc1ncnc2c1ncn2[C@H]1CN(C2CCCC2)C[C@@H](CO)O1	x	x	x	n	x	x	x
CCNC(=S)N/N=C/c1cccc(OCc2c(F)cccc2Cl)c1	n	n	n	n	n	x	x
CCOC(=O)[C@]12CCCC=C1N(Cc1ccco1)C(=O)[C@H](CC(=O)NCCCOC)C2	x	x	x	n	x	x	x
O=C(Nc1ccc(S(=O)(=O)NCCc2ccccc2)cc1)c1ccco1	n	n	26	n	n	n	n
COc1ccc2cc3cc(C(=O)NC4CC4)sc3nc2c1	x	x	21	77	x	47	29
Nc1ccc(-c2nc3cc(N)ccc3o2)cc1	x	x	n	n	x	x	x
COCCn1c(C)cc(C(=O)COC(=O)c2ccc(NC(=O)CC#N)cc2)c1C	n	n	18.6	n	n	n	13.5
Cc1ccc2c(c1)c1c(c(=O)n(-c3ccccc3C)c(=O)n1CC(=O)NCC1CCCO1)n2C (centres undefined)	x	x	n	n	x	x	x
Cc1ccc(C(=O)COC(=O)CCC(=O)Nc2ccccc2Cl)cc1[N+](=O)[O-]	n	n	n	n	n	x	x
COc1ccc(-c2cc(C(=O)O)c(C)o2)cc1OC	n	n	76	n	n	90	65
Cc1ccc(NC(=O)COc2ccccc2C(=O)NCCc2ccccc2)cc1	x	x	n	n	x	x	x
Cc1ccc(-c2cnn3c(N4CCOCC4)cc(C)nc23)cc1	x	x	39.7	n	x	47.7	53.5
CC1(C)CC(NC(=O)COc2ccccc2Cl)CC(C)(C)N1	n	n	33	n	n	37	45
COc1ccc(-c2cc(=O)[nH][nH]2)cc1	n	n	34	n	n	n	n
CCCCOC(=O)CSc1nc(N)c(C#N)c(-c2ccc(OC)cc2)c1C#N	n	n	25	n	n	n	n
SMILES	PPC-1+TRAIL kill	FLuc inh counter	HSP90 inh	TRAIL sens C8	FLuc act counter	HSP90 inh confirm	FLuc counter
O=C(Nc1cccc(-c2nc3ncccc3o2)c1)c1sc2ccccc2c1Cl	n	n	20	n	n	n	n
CC(C)(C)n1ncc2c(=O)n(CC(=O)NCc3ccccc3)cnc21	n	n	21	n	n	37	34
CCOC(=O)C1CCCN(C(=O)c2ccc3nc(-c4cccc(OC)c4)oc3c2)C1 (centres undefined)	x	x	21	n	x	36	25
CCc1ccc(S(=O)(=O)/N=C2\C=C(Nc3ccc(C(=O)O)cc3)C(=O)c3ccccc32)cc1	x	x	93	n	x	96	n
COc1ccccc1CNS(=O)(=O)c1cc(CN2C(=O)c3cccnc3C2=O)ccc1OC	x	x	n	n	x	x	x
CN(C)S(=O)(=O)c1ccc(C(=O)Nc2nnc(SCc3ccccc3)s2)cc1	n	n	n	n	n	x	x
Cc1cc(C(=O)COC(=O)c2ccc[nH]c2=O)c(C)n1-c1ccc(Br)cc1	n	n	n	n	n	x	x
